According to ChEMBL document CHEMBL1140161, “Structure-activity relationships in 1,4-benzodioxan-related compounds. 9. From 1,4-benzodioxane to 1,4-dioxane ring as a promising template of novel alpha1D-adrenoreceptor antagonists, 5-HT1A full agonists, and cytotoxic agents” (J Med Chem, 2008):

How the values were obtained:
[1] = target: T1, Alpha-1A adrenergic receptor (Homo sapiens, UniProt P35348); assay: Displacement of [3H]prazosin from human cloned alpha1A adrenoceptor expressed in CHO cells; format: cell-based
T1 sequence (P35348 whole entry): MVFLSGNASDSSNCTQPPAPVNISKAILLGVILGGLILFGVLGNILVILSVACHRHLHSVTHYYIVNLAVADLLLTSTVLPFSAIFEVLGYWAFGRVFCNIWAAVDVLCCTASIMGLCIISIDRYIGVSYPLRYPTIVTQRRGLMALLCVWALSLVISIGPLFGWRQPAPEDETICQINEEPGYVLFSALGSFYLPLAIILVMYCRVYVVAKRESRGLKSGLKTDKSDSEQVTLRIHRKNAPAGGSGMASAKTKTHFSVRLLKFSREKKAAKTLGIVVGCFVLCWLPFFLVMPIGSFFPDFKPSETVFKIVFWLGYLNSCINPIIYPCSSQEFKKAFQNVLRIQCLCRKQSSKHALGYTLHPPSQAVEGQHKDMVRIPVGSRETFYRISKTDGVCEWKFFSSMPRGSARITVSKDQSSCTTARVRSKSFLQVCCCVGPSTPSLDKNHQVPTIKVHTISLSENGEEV
How it was run: (§1)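 [3H]prazosin binding to cloned human α1-adrenoceptor subtypes expressed in CHO cell membranes. Affinity reported as pKi for each subtype.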

[2] = target: T2, Alpha-1B adrenergic receptor (Homo sapiens, UniProt P35368); assay: Displacement of [3H]prazosin from human cloned Alpha-1B adrenoceptor expressed in CHO cells; format: cell-based; how it was run: as §1
T2 sequence (P35368 whole entry): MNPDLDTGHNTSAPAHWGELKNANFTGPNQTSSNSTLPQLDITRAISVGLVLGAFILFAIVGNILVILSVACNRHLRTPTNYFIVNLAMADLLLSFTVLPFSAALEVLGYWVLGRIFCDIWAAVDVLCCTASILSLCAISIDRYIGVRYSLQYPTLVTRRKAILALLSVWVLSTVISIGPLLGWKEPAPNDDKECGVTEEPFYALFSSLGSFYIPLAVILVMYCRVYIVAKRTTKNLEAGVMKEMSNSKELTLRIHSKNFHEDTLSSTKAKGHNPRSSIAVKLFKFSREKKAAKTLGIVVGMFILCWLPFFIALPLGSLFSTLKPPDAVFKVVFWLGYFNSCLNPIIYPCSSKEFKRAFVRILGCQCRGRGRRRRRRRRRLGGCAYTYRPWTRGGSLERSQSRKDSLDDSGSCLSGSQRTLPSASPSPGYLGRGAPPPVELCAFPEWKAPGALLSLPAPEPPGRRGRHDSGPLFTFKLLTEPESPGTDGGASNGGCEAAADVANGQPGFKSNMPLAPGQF

[3] = target: T3, 5-hydroxytryptamine receptor 1A (Homo sapiens, UniProt P08908); assay: Displacement of [3H]8-OH-DPAT from human cloned 5HT1A receptor expressed in human HeLa cells; format: cell-based
T3 sequence (P08908 whole entry): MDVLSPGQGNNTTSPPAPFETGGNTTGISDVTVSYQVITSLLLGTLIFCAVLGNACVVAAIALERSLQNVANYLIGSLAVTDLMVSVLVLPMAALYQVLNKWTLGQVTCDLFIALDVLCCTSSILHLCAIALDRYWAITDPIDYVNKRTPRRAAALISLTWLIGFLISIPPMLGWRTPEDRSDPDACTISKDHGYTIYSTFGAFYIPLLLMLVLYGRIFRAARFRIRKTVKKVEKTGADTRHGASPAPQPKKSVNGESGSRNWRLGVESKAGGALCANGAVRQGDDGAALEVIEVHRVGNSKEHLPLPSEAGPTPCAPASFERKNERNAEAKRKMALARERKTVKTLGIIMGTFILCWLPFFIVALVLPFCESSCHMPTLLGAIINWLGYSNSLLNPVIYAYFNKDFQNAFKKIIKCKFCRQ

[4] = target: T4, Alpha-1A adrenergic receptor (Rattus norvegicus) (UniProt P43140); assay: Antagonist activity at alpha1A adrenoceptor in Wistar rat prostatic vas deferens assessed as inhibition of (-)-noradrenaline-induced contraction after 30 mins; format: functional, tissue-based
T4 sequence (whole entry): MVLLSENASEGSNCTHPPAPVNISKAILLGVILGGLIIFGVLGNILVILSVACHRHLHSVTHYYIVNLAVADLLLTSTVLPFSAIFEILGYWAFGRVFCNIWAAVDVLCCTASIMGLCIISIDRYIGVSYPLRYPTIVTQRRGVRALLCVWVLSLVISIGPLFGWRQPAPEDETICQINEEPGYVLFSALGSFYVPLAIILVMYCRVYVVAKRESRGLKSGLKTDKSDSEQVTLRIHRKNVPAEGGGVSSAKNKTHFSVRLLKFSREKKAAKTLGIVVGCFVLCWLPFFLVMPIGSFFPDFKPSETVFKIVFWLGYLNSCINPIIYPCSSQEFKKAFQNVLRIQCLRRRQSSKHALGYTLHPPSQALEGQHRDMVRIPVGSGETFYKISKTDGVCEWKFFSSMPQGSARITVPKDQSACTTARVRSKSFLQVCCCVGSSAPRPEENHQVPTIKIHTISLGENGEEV

[5] = target: T5, Alpha-1B adrenergic receptor (Rattus norvegicus) (UniProt P15823); assay: Antagonist activity at alpha1B adrenoceptor in Wistar rat spleen assessed as inhibition of (-)-phenylephrine-induced contraction after 30 mins; format: functional, tissue-based
T5 sequence (whole entry): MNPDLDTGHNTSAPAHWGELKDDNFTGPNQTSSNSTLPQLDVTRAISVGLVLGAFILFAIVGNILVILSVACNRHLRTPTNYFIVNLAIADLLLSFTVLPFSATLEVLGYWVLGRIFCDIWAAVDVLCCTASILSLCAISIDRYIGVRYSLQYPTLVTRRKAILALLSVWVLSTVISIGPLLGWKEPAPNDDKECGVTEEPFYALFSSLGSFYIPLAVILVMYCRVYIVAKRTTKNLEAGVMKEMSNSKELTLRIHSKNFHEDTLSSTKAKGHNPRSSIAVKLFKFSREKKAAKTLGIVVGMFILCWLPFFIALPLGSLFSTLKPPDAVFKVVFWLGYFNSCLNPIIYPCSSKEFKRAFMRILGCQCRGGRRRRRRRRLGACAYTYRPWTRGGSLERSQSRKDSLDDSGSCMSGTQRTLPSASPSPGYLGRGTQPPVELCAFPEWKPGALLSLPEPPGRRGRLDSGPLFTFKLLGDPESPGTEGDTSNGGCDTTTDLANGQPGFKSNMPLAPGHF

Compound	Ki [1]	Ki [2]	Ki [3]	pKb [4]	pKb [5]
COc1ccccc1OCCNC[C@@H]1COC(c2ccccc2)(c2ccccc2)CO1	74.1 nM	74.1 nM	7.59 nM	6.37	6.81
COc1cccc(OC)c1OCCNC[C@@H]1COC(c2ccccc2)(c2ccccc2)CO1	89.1 nM	126 nM	229 nM	6.08	5.74
c1ccc(OCCNC[C@@H]2COCC(c3ccccc3)(c3ccccc3)O2)cc1	170 nM	120 nM	0.589 nM	6.93	7.84
COc1ccccc1OCCNC[C@@H]1COCC(c2ccccc2)(c2ccccc2)O1	27.5 nM	56.2 nM	0.661 nM	6.65	6.86
COc1cccc(OC)c1OCCNC[C@@H]1COCC(c2ccccc2)(c2ccccc2)O1	339 nM	324 nM	1.41 nM	6.71	6.24
c1ccc(OCCNC[C@@H]2COC(c3ccccc3)(c3ccccc3)CO2)cc1	224 nM	141 nM	37.2 nM	6.15	6.28
c1ccc(OCCNC[C@@H]2CO[C@H](c3ccccc3)CO2)cc1 (relative stereo)	> 1000 nM	> 1000 nM	25.7 nM	6.89	6.68
COc1ccccc1OCCNC[C@@H]1COC[C@H](c2ccccc2)O1 (relative stereo)	200 nM	269 nM	4.17 nM	6.57	7.4
c1ccc(OCCNC[C@@H]2COC[C@@H](c3ccccc3)O2)cc1 (relative stereo)	407 nM	> 1000 nM	52.5 nM	7.21	6.88
COc1cccc(OC)c1OCCNC[C@@H]1CO[C@H](c2ccccc2)CO1 (relative stereo)	> 1000 nM	> 1000 nM	257 nM	5.96	6.7
c1ccc(OCCNC[C@@H]2COC[C@H](c3ccccc3)O2)cc1 (relative stereo)	> 1000 nM	> 1000 nM	53.7 nM	6.72	7.12
COc1ccccc1OCCNC[C@@H]1COC[C@@H](c2ccccc2)O1 (relative stereo)	87.1 nM	302 nM	6.03 nM	7.22	7.96
COc1cccc(OC)c1OCCNC[C@@H]1COC[C@@H](c2ccccc2)O1 (relative stereo)	> 1000 nM	> 1000 nM	417 nM	5.8	5.75
COc1cccc(OC)c1OCCNC[C@@H]1COC[C@H](c2ccccc2)O1 (relative stereo)	468 nM	> 1000 nM	> 1000 nM	6.42	5.84
COc1cccc(OC)c1OCCNC[C@@H]1CO[C@@H](c2ccccc2)CO1 (relative stereo)	513 nM	> 1000 nM	234 nM	7.21	7.02
COc1ccccc1OCCNC[C@@H]1CO[C@@H](c2ccccc2)CO1 (relative stereo)	158 nM	282 nM	38.9 nM	7.1	7.44
COc1ccccc1OCCNC[C@@H]1CO[C@H](c2ccccc2)CO1 (relative stereo)	437 nM	263 nM	3.47 nM	6.47	6.89
c1ccc(OCCNC[C@@H]2CO[C@@H](c3ccccc3)CO2)cc1 (relative stereo)	537 nM	> 1000 nM	148 nM	7	6.97
